Data set [1] in a line: Oral bioavailability in CD1 mouse at 8.7 mg/kg administered via gavage by LC-MS/MS method. The class given is ADME, organism-based. The following applies: in vivo. In short, it runs like this: (§1)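 Specific pathogen-free female CD1 (Hsd:ICR) mice, 8–10 weeks old, housed in the institutional animal facility. Each compound was given intravenously at a low dose and orally at a higher dose. Vd, clearance, t1/2, Cmax, Tmax, AUC0-t, AUC∞ and %F were derived from plasma exposure after each route.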

Data set [2] in a line: Half life in CD1 mouse at 1.45 mg/kg, iv as bolus dose by LC-MS/MS method. Format: ADME, organism-based. The following applies: in vivo. In short, it runs like this:
(§2)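 Specific pathogen-free female CD1 (Hsd:ICR) mice, 8 to 10 weeks old. Each compound was given as an intravenous dose and an oral dose at the levels listed. Parameters reported: Vd, clearance, t1/2, Cmax, Tmax, AUC0-t, AUC∞ and %F.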

Data set [3] can be described thus: Clearance in CD1 mouse at 1.45 mg/kg, iv as bolus dose by LC-MS/MS method. The following applies: in vivo. Format: ADME, organism-based. In short, it runs like this:
as §2

Data set [4] can be described thus: Cmax in CD1 mouse at 8.7 mg/kg administered via oral gavage by LC-MS/MS method. Format: ADME, organism-based. To be noted: in vivo. The arrangement: dose 8.7 mg/kg, route oral. The gist of the method: as §2
The nature of data set [5]: AUC (0 to t) in CD1 mouse at 8.7 mg/kg administered via oral gavage by LC-MS/MS method. The class given is ADME, organism-based. The following applies: in vivo. In short, it runs like this: as §2
Data set [6] concerns Plasmodium falciparum. The experiment in a line: Antimalarial activity against Plasmodium falciparum 3D7A infected in human RBC after 48 hrs by [3H]-hypoxanthine incorporation assay. Format: functional.
The subject of data set [7] is Plasmodium yoelii. The data set is described as follows: Schizontocidal activity against Plasmodium yoelii infected in CD1 mouse administered via oral gavage as qd for 4 days starting 1 hr post infection by YOYO-1 dye-based flow cytometric method. Format: functional. In short, it runs like this: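 Blood schizontocidal activity was tested in a modified 4-day suppressive test in mice infected with P. yoelii. Four oral doses were given by gavage over four days.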
(In general: A flow cytometer gives signals particle by particle.)

Data set [8] is described as follows: Volume of distribution in CD1 mouse at 1.45 mg/kg, iv as bolus dose by LC-MS/MS method. To be noted: in vivo. Format: ADME, organism-based. The gist of the method:
as §1

The nature of data set [9]: Tmax in CD1 mouse at 8.7 mg/kg administered via oral gavage by LC-MS/MS method. Format: ADME, organism-based. To be noted: in vivo. In short, it runs like this:
as §1

Data set [10] concerns the target serum albumin (Homo sapiens, UniProt P02768). The data set is described as follows: Binding affinity to human serum albumin by HPLC method. Format: ADME. To be noted: read-out: PB (converted).
Data set [11] is described as follows: AUC (infinity) in CD1 mouse at 8.7 mg/kg administered via oral gavage by LC-MS/MS method. The class given is ADME, organism-based. Details: dose 8.7 mg/kg, route oral, time infinity. To be noted: in vivo. The gist of the method:
as §2

Data set [12] is described as follows: AUC (0 to t) in CD1 mouse at 8.366 mg/kg administered via oral gavage by LC-MS/MS method. The class given is ADME, organism-based. The following applies: in vivo. In short, it runs like this: as §2
The nature of data set [13]: Half life in CD1 mouse at 0.211 mg/kg, iv as bolus dose by LC-MS/MS method. The following applies: in vivo. The class given is ADME, organism-based. The gist of the method: as §2
Data set [14] in a line: AUC (infinity) in CD1 mouse at 8.366 mg/kg administered via oral gavage by LC-MS/MS method. Format: ADME, organism-based. The arrangement: dose 8.366 mg/kg, route oral, time infinity. The following applies: in vivo. The gist of the method: as §2
A short description of data set [15]: Clearance in CD1 mouse at 0.211 mg/kg, iv as bolus dose by LC-MS/MS method. The class given is ADME, organism-based. The following applies: in vivo. The gist of the method:
as §2

Data set [16] can be described thus: Volume of distribution in CD1 mouse at 0.211 mg/kg, iv as bolus dose by LC-MS/MS method. The class given is ADME, organism-based. The following applies: in vivo. In short, it runs like this:
as §1

Data set [17] can be described thus: Cmax in CD1 mouse at 8.366 mg/kg administered via oral gavage by LC-MS/MS method. The class given is ADME, organism-based. The arrangement: dose 8.366 mg/kg, route oral. To be noted: in vivo. In short, it runs like this: as §2
Data set [18] is described as follows: Oral bioavailability in CD1 mouse at 8.366 mg/kg administered via gavage by LC-MS/MS method. Format: ADME, organism-based. To be noted: in vivo. In short, it runs like this:
as §1

Data set [19] is described as follows: Tmax in CD1 mouse at 8.366 mg/kg administered via oral gavage by LC-MS/MS method. The class given is ADME, organism-based. To be noted: in vivo. The gist of the method: as §1
The nature of data set [20]: AUC (0 to t) in CD1 mouse at 11.512 mg/kg administered via oral gavage by LC-MS/MS method. Format: ADME, organism-based. The following applies: in vivo. The gist of the method:
as §2

Data set [21] is described as follows: Half life in CD1 mouse at […], iv as bolus dose by LC-MS/MS method. The class given is ADME, organism-based. The following applies: in vivo.
The nature of data set [22]: Equilibrium solubility of compound in FeSSIF after 24 hrs by LC-MS method. Format: physicochemical.
Data set [23] can be described thus: Cmax in CD1 mouse at 11.512 mg/kg administered via oral gavage by LC-MS/MS method. The class given is ADME, organism-based. Details: dose 11.512 mg/kg, route oral. To be noted: in vivo, 11.51 mg/kg. In short, it runs like this:
as §2

Data set [24] can be described thus: Clearance in CD1 mouse at […], iv as bolus dose by LC-MS/MS method. The class given is ADME, organism-based. To be noted: in vivo.
The nature of data set [25]: Volume of distribution in CD1 mouse at […], iv as bolus dose by LC-MS/MS method. The class given is ADME, organism-based. To be noted: in vivo.
A short description of data set [26]: Tmax in CD1 mouse at 11.512 mg/kg administered via oral gavage by LC-MS/MS method. Format: ADME, organism-based. To be noted: in vivo. The gist of the method: as §1
Data set [27] is described as follows: Equilibrium solubility of compound in FaSSIF after 24 hrs by LC-MS method. The class given is physicochemical.
Data set [28] can be described thus: AUC (infinity) in CD1 mouse at 11.512 mg/kg administered via oral gavage by LC-MS/MS method. The class given is ADME, organism-based. The arrangement: dose 11.512 mg/kg, time infinity, route oral. The following applies: in vivo, 11.51 mg/kg. In short, it runs like this: as §2
Data set [29] is described as follows: Oral bioavailability in CD1 mouse at 11.512 mg/kg administered via gavage by LC-MS/MS method. Format: ADME, organism-based. The following applies: in vivo. In short, it runs like this:
as §2

The structures appear in SMILES notation. pIC50: −log10 of the molar value. Values after ≈ are worked out from the molar mass of the structure shown.

serum albumin, sequence (P02768 whole entry): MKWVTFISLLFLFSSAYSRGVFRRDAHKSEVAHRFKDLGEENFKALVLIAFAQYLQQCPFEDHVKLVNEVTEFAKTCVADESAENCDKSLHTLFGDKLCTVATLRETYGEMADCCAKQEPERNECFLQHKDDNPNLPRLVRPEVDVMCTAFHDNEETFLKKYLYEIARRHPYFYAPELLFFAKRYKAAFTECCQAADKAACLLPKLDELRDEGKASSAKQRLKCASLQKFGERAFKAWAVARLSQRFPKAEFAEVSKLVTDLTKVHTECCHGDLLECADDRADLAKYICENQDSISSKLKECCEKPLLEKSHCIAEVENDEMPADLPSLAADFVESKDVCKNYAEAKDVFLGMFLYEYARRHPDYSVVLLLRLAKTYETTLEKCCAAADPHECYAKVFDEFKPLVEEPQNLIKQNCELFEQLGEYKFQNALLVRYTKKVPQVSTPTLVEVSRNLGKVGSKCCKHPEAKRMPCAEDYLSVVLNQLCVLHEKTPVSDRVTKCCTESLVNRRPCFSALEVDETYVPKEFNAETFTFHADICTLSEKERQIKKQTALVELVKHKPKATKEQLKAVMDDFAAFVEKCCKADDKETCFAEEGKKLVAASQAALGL

On to `Cc1[nH]c(CO)c(-c2ccc(-c3ccc(OC(F)(F)F)cc3)nc2)c(=O)c1Cl`, for which the bioavailability in [1] was found to be 133%. For the same compound, the half-life – broadly, the time needed for the level to fall by half in the phase considered – in [2] is 7.4 h. For the same compound, the clearance (commonly the rate of elimination divided by the concentration) in data set [3] came to 1.76 mL/min/kg. In addition, in [4], the peak level (Cmax) was 8540 ng/mL. For the same compound, the AUC(0-t) (as a rule, the area under the concentration-time curve up to a stated or last time point) in data set [5] was found to be 110 µg·h/mL. Moreover, the pIC50 (commonly −log10 of the IC50, conventionally taken in molar units) in data set [6] is 7.47. For the same compound, the ED50 – broadly, the dose at which the effect has come halfway, by size or by number of responders – in [7] was found to be 0.4 mg/kg. Also, in [8], the Vd (usually the apparent volume that relates the amount in the body to the concentration in plasma or blood) came out at 1.11 L/kg. Besides, the Tmax – broadly, the time from dosing to the highest level – in data set [9] came to 1 h. In data set [10], the fraction unbound was 0.05. The AUC(0-inf) (as a rule, total exposure, with the tail of the curve extrapolated) in data set [11] came out at 111 µg·h/mL.
`Cc1[nH]c(C)c(-c2ccc(-c3ccc(C(F)(F)F)cc3Cl)nc2)c(=O)c1Cl` returned an AUC(0-t) in data set [12] of 37.4 µg·h/mL. The same compound gave a half-life in [13] of 12.8 h. In [14], this compound gave an AUC(0-inf) of 37.5 µg·h/mL. In data set [15], this compound registered a clearance of 1.11 mL/min/kg. Moreover, the Vd in [16] is 1.24 L/kg. The compound further had a pIC50 in [6] of 8.70. In [7], this compound displayed an ED50 of 0.33 mg/kg. Besides, the Cmax (in general, the highest concentration seen after dosing) in data set [17] came out at 1690 ng/mL. Further, the bioavailability in data set [18] is 30%. Also, the fraction unbound in data set [10] is 0.05. Moreover, the Tmax in data set [19] worked out at 10 h.
On to `Cc1[nH]c(C)c(-c2ccc(-c3ccc(C(F)(F)F)cc3F)nc2)c(=O)c1Cl`, for which the AUC(0-t) in data set [20] came to 204 µg·h/mL. The half-life in data set [21] is 33.8 h. In addition, the thermodynamic solubility – broadly, the concentration in solution at equilibrium with solid – at 24 h in data set [22] was 1.33 µg/mL (≈ 3.35 µM); in data set [27] it was less than 1 µg/mL. For the same compound, the peak level in data set [23] (Cmax) was 6380 ng/mL. In data set [24], the clearance worked out at 0.26 mL/min/kg. Further, the Vd in data set [25] came out at 0.75 L/kg. Further, the Tmax in data set [26] turned out to be 10 h. The compound also showed a pIC50 in [6] of 8.00. It took a dose of 0.08 mg/kg to reach the 50% effect level in data set [7] (ED50). The AUC(0-inf) in data set [28] was 226 µg·h/mL. In addition, the bioavailability in [29] is 30%. Besides, in data set [10], the fraction unbound is 0.05.

These data come from ChEMBL document CHEMBL4043297, “Synthesis and Structure-Activity Relationships of the Novel Antimalarials 5-Pyridinyl-4(1 H)-Pyridones” (J Med Chem, 2018).
